Assay results as given in ChEMBL document CHEMBL3352526, “4-Quinolone-3-carboxylic acids as cell-permeable inhibitors of protein tyrosine phosphatase 1B” (Bioorg Med Chem, 2014).
Each block holds one compound with its values, some of them ahead of it. The source made the active and inactive calls. The calls are words filed in the database; no cut-off is given here.

Columns and labels:
[1] = molecular target: T1, Tyrosine-protein phosphatase non-receptor type 2 (Homo sapiens) (UniProt P17706); test: Inhibition of TCPTP (unknown origin) using pNPP as substrate at 20 ug/ml by colorimetric assay
T1 sequence (whole entry): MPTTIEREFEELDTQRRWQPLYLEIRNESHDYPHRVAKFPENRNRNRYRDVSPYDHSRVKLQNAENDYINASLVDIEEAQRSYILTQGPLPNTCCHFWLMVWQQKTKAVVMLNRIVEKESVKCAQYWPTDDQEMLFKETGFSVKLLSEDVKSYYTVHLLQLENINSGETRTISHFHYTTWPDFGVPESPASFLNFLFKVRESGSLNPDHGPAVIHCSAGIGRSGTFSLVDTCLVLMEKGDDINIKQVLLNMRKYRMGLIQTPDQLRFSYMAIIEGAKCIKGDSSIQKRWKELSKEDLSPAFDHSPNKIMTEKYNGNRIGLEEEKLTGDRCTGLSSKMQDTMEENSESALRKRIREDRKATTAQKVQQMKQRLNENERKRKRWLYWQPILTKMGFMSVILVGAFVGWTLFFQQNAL

[2] = molecular target: T2, Tyrosine-protein phosphatase non-receptor type 1 (Homo sapiens, UniProt P18031); test: Inhibition of PTP1B (unknown origin) using pNPP as substrate by colorimetric assay
T2 sequence (P18031 whole entry): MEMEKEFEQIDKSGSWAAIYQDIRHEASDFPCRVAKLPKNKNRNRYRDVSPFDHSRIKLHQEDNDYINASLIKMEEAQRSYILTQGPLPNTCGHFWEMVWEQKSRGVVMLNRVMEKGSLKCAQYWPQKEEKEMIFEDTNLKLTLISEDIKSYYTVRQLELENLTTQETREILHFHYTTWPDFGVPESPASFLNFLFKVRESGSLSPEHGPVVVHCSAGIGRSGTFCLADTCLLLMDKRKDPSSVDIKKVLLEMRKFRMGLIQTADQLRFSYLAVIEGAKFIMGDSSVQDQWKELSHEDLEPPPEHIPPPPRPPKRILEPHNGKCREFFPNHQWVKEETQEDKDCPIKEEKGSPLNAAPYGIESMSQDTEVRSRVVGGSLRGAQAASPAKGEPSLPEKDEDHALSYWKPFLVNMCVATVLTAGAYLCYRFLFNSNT
In short: (§1)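 GST-PTP1B or GST-TCPTP at 30 nmol/L, 2 mmol/L pNPP, 50 mmol/L MOPS pH 6.5, 2% DMSO, compounds serially diluted from DMSO. Hydrolysis followed continuously at 405 nm for 3 min at 30 °C. IC50 from nonlinear fit of % inhibition vs concentration with Hill coefficient; means ± SD of three replications.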

[3] = molecular target: T3, Receptor-type tyrosine-protein phosphatase F (Homo sapiens, UniProt P10586); test: Inhibition of LAR (unknown origin) using 3-o-methylfluorescein phosphatase substrate by colorimetric assay
In short: (§2)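 SHP1, SHP2 or LAR recombinant enzyme at 20 nmol/L with 10 µmol/L OMFP in 50 mmol/L MOPS pH 6.5, 2 mmol/L DTT, 1 mmol/L EDTA, 2% DMSO, 30 °C. Fluorescent product read at ex 485/em 530 nm; initial rate from the early linear part of the kinetic curve.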

[4] = molecular target: T4, Tyrosine-protein phosphatase non-receptor type 11 (Homo sapiens) (UniProt Q06124); test: Inhibition of SHP2 (unknown origin) using 3-o-methylfluorescein phosphatase substrate at 20 ug/ml by colorimetric assay
T4 sequence (whole entry): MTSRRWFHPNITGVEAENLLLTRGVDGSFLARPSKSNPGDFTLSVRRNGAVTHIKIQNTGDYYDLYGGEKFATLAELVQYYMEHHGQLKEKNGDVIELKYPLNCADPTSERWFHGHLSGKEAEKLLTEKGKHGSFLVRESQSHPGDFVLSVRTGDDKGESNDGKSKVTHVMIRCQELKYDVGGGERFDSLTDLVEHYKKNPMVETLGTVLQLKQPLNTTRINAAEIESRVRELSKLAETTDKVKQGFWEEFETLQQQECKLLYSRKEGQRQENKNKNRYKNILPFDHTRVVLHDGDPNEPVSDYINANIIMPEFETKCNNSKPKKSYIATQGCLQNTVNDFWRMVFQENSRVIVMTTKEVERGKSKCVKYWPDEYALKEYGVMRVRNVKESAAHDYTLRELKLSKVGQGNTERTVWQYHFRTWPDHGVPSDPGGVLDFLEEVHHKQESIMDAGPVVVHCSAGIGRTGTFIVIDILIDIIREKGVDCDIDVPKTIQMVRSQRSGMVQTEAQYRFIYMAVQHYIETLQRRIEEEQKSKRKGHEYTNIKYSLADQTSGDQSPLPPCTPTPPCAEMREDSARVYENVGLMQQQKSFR

[5] = molecular target: T5, Tyrosine-protein phosphatase non-receptor type 11 (Homo sapiens, UniProt Q06124); test: Inhibition of SHP2 (unknown origin) using 3-o-methylfluorescein phosphatase substrate by colorimetric assay; in short: as §2
T5 sequence (Q06124 whole entry): T4 sequence (whole entry)

[6] = molecular target: T6, Tyrosine-protein phosphatase non-receptor type 6 (Homo sapiens, UniProt P29350); test: Inhibition of SHP1 (unknown origin) using 3-o-methylfluorescein phosphatase substrate at 20 ug/ml by colorimetric assay
[7] = molecular target: T7, Tyrosine-protein phosphatase non-receptor type 2 (Homo sapiens, UniProt P17706); test: Inhibition of TCPTP (unknown origin) using pNPP as substrate by colorimetric assay; in short: as §1
T7 sequence (P17706 whole entry): T1 sequence (whole entry)

[8] = molecular target: T6, Tyrosine-protein phosphatase non-receptor type 6; test: Inhibition of SHP1 (unknown origin) using 3-o-methylfluorescein phosphatase substrate by colorimetric assay; in short: as §2
[9] = molecular target: T3, Receptor-type tyrosine-protein phosphatase F; test: Inhibition of LAR (unknown origin) using 3-o-methylfluorescein phosphatase substrate at 20 ug/ml by colorimetric assay
[10] = molecular target: T8, Tyrosine-protein phosphatase non-receptor type 1 (Homo sapiens) (UniProt P18031); test: Inhibition of PTP1B (unknown origin) using pNPP as substrate at 20 ug/ml by colorimetric assay
T8 sequence (whole entry): T2 sequence (P18031 whole entry)

Homo sapiens [11] = organism: Homo sapiens; test: Selectivity ratio of IC50 for TCPTP (unknown origin) to IC50 for PTP1B (unknown origin)
Homo sapiens [12] = organism: Homo sapiens; test: Selectivity ratio of IC50 for LAR (unknown origin) to IC50 for PTP1B (unknown origin)
Homo sapiens [13] = organism: Homo sapiens; test: Selectivity ratio of IC50 for SHP2 (unknown origin) to IC50 for PTP1B (unknown origin)
[14] = molecular target: T2, Tyrosine-protein phosphatase non-receptor type 1; test: Competitive inhibition of PTP1B (unknown origin) using pNPP as substrate by Lineweaver-Burk plot
In short: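 Kinetics in 100 µL of 50 mmol/L MOPS pH 6.5 with 30 nmol/L PTP1B, pNPP in 2-fold dilutions from 80 mmol/L, at several inhibitor concentrations. Ki taken from a linear replot of apparent Km/Vmax (slope of double-reciprocal plot) against [I].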

[15] = molecular target: T8, Tyrosine-protein phosphatase non-receptor type 1 (Homo sapiens); test: Inhibition of PTP1B (unknown origin) expressed in CHO cells co-expressing human IRbeta assessed as increase in insulin-stimulated IRbeta phosphorylation at 3 to 30 uM after 1 hr by Western blotting analysis; format: cell-based
In short: (§3)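 CHO/hIR cells grown in F12 with 10% FBS, penicillin/streptomycin, 37 °C, 5% CO2. After 2 h serum starvation, compound for 1 h, then 10 nM insulin for 10 min. Lysates in SDS loading buffer run on 8% SDS-PAGE, blotted with anti-pTyr (PY20); β-actin as loading control.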

[16] = molecular target: T8, Tyrosine-protein phosphatase non-receptor type 1 (Homo sapiens); test: Inhibition of PTP1B (unknown origin) expressed in CHO cells co-expressing human IRbeta assessed as increase in insulin-stimulated IRbeta phosphorylation at 90 uM after 1 hr by Western blotting analysis; format: cell-based; in short: as §3

T3 sequence (P10586 whole entry): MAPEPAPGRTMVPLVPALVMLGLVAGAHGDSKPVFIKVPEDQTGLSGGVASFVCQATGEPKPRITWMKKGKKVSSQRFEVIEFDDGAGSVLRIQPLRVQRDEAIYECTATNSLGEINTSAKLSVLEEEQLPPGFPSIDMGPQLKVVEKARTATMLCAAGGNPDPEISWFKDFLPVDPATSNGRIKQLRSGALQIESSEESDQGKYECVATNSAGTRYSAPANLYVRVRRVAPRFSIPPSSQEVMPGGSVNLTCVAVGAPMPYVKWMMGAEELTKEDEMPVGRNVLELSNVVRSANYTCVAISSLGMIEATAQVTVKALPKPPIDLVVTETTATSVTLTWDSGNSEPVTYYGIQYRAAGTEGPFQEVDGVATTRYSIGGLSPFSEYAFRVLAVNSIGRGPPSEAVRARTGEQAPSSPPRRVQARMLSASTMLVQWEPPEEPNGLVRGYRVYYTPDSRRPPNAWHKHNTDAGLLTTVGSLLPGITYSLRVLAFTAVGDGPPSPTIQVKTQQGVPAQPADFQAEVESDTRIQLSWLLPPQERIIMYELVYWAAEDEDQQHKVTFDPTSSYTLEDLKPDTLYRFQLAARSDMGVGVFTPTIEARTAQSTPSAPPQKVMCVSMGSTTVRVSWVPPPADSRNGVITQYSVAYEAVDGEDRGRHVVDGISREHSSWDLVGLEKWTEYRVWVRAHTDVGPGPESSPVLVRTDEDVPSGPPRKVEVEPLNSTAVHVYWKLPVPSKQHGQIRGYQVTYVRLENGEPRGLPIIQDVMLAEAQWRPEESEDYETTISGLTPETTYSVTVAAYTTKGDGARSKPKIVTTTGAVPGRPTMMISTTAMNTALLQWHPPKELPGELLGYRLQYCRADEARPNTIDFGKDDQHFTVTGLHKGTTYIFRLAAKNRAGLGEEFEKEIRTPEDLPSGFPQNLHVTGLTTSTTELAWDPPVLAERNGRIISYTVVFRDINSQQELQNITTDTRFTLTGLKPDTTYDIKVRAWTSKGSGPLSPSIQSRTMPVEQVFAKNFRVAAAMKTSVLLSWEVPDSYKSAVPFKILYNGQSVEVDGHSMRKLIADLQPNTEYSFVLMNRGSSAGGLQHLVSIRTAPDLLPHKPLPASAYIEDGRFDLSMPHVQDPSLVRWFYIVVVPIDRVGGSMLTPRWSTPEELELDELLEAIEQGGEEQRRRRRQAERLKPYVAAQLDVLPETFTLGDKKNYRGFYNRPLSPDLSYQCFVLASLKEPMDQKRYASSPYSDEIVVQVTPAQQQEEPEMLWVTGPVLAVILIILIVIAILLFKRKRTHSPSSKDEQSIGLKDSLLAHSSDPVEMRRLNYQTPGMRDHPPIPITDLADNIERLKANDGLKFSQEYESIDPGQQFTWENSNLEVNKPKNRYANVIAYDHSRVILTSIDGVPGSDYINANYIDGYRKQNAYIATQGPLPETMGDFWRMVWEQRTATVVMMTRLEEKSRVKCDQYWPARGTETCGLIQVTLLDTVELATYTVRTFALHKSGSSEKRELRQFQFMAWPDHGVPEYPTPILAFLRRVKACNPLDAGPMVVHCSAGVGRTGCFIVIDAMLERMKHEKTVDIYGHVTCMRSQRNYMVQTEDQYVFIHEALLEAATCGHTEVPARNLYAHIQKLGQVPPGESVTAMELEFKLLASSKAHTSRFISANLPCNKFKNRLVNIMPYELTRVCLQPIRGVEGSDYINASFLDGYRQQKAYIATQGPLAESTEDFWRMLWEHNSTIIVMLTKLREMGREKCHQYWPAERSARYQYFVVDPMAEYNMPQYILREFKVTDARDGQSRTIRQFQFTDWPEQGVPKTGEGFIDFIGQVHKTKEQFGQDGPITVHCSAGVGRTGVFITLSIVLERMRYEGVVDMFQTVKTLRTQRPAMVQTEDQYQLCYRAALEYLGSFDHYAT
T6 sequence (P29350 whole entry): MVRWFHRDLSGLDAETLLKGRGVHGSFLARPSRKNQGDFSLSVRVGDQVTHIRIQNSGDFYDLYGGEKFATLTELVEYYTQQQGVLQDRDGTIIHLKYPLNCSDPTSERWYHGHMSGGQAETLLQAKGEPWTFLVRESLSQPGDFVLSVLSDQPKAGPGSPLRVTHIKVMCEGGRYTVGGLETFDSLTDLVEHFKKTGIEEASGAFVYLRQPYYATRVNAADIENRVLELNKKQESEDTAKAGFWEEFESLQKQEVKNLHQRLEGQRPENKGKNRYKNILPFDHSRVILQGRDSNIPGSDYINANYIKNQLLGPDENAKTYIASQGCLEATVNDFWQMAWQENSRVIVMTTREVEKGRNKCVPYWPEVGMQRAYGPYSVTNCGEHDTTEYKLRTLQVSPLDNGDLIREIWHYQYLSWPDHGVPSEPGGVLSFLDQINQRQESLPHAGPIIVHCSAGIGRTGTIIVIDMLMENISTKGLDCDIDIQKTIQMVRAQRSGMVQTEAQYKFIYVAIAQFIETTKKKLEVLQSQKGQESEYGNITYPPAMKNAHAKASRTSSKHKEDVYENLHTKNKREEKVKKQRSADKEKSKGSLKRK

SMILES: O=C(NCc1ccccc1)c1cn(Cc2ccccc2)c2ccc(I)cc2c1=O
inhibition [1]: < 50%
IC50 [2]: 28.1 µM
inhibition [10]: 61.8%
IC50 [3]: Not Active
inhibition [4]: < 50%
IC50 [5]: Not Active
inhibition [6]: < 50%
IC50 [7]: Not Active
IC50 [8]: Not Active
inhibition [9]: < 50%

SMILES: O=C(NCc1ccccc1)c1cn(C2CC2)c2ccc(I)cc2c1=O
inhibition [10]: 6.1%

SMILES: O=C(O)c1cn(C2CC2)c2ccc(F)cc2c1=O
inhibition [10]: 0.8%

SMILES: COC(=O)c1cc(Cn2cc(C(=O)NCc3ccccc3)c(=O)c3cc(I)ccc32)ccc1OC
IC50 [2]: > 34.3 µM

SMILES: O=C(O)c1cn(Cc2ccccc2)c2ccc(Cc3ccccc3)cc2c1=O
inhibition [10]: 15.1%

SMILES: O=C(O)c1cn(C2CC2)c2ccc(Cc3ccccc3)cc2c1=O
inhibition [1]: < 50%
IC50 [2]: 23.5 µM
inhibition [10]: 87.5%
IC50 [3]: Not Active
inhibition [4]: < 50%
IC50 [5]: Not Active
inhibition [6]: < 50%
IC50 [7]: Not Active
IC50 [8]: Not Active
inhibition [9]: < 50%

SMILES: COC(=O)c1c(O)cccc1OCCCNC(=O)c1cn(Cc2ccc(F)cc2)c2ccc([N+](=O)[O-])cc2c1=O
inhibition [1]: < 50%
IC50 [2]: 11.8 µM
IC50 [3]: Not Active
inhibition [4]: < 50%
IC50 [5]: Not Active
inhibition [6]: < 50%
IC50 [7]: Not Active
IC50 [8]: Not Active
inhibition [9]: < 50%

SMILES: COC(=O)c1c(O)cccc1OCCCNC(=O)c1cn(Cc2ccccc2)c2cc(F)ccc2c1=O
IC50 [2]: 18.6 µM

SMILES: O=C(OCc1ccccc1)c1cn(Cc2ccccc2)c2ccc(Cc3ccccc3)cc2c1=O
inhibition [10]: 0.1%

SMILES: O=C(NCc1ccccc1)c1cn(C2CC2)c2ccc(F)cc2c1=O
inhibition [10]: 0.2%

SMILES: O=C(OCc1ccccc1)c1cn(C2CC2)c2ccc(I)cc2c1=O
IC50 [2]: 25.6 µM
inhibition [10]: 80.5%

SMILES: O=C(NCc1ccccc1)c1cn(Cc2ccccc2)c2ccc(F)cc2c1=O
inhibition [10]: 41.4%

SMILES: O=C(O)c1cn(C2CC2)c2ccc(N3CCN(Cc4ccccc4)CC3)cc2c1=O
IC50 [2]: 22.8 µM
inhibition [10]: 62.3%

SMILES: O=C(NCc1ccc(F)cc1)c1cn(C2CC2)c2ccc(I)cc2c1=O
inhibition [10]: 3.3%

SMILES: COC(=O)c1c(OCCCN2CCN(c3ccc4c(c3)c(=O)c(C(=O)O)cn4C3CC3)CC2)cccc1OCc1ccccc1
IC50 [2]: 73.9 µM

SMILES: O=C(/C=C(\O)C(=O)N1CCN(C(=O)/C(O)=C\C(=O)c2cccc(N(Cc3ccccc3)Cc3ccccc3)c2)CC1)c1cccc(N(Cc2ccccc2)Cc2ccccc2)c1
IC50 [2]: 2.8 µM

SMILES: O=C(OCc1ccc(F)cc1)c1cn(C2CC2)c2ccc(Cc3ccc(F)cc3)cc2c1=O
IC50 [2]: 31.4 µM
inhibition [10]: 73%

SMILES: O=C(O)c1cn(C2CC2)c2ccc(Cc3ccc(F)cc3)cc2c1=O
inhibition [1]: < 50%
IC50 [2]: 36.5 µM
inhibition [10]: 71.1%
IC50 [3]: Not Active
inhibition [4]: < 50%
IC50 [5]: Not Active
inhibition [6]: < 50%
IC50 [7]: Not Active
IC50 [8]: Not Active
inhibition [9]: < 50%

SMILES: O=C(NCc1ccccc1)c1cn(C2CC2)c2cc(F)ccc2c1=O
inhibition [10]: 7.4%

SMILES: O=C(O)c1cn(C2CC2)c2ccc(I)cc2c1=O
inhibition [10]: 3.5%

Further lines, results first:

inhibition [1]: < 50%
IC50 [2]: 16.9 µM
IC50 [3]: Not Active
inhibition [4]: < 50%
IC50 [5]: Not Active
inhibition [6]: < 50%
IC50 [7]: Not Active
IC50 [8]: Not Active
inhibition [9]: < 50%
SMILES: COC(=O)c1cc(Cn2cc(C(=O)O)c(=O)c3cc(I)ccc32)ccc1O

IC50 [2]: > 40.5 µM
SMILES: COC(=O)c1cc(Cn2cc(C(=O)O)c(=O)c3cc(I)ccc32)ccc1OC

inhibition [10]: 15.1%
SMILES: O=C(O)c1cn(Cc2ccccc2)c2ccc(F)cc2c1=O

Ratio IC50 (Homo sapiens [11]): 2
IC50 [2]: 4.62 µM
IC50 [3]: Not Active
inhibition [4]: < 50%
IC50 [5]: Not Active
Ratio IC50 (Homo sapiens [12]): > 10
IC50 ([7]; read-out: IC50 (converted)): 9.44 µM
IC50 ([8]; read-out: IC50 (converted)): 9.82 µM
Ratio IC50 (Homo sapiens [13]): > 10
inhibition [9]: < 50%
SMILES: O=C(O)/C(O)=C/C(=O)c1cccc(Cn2cc(C(=O)O)c(=O)c3cc(I)ccc32)c1

inhibition [10]: 36.2%
SMILES: O=C(O)c1cn(Cc2ccc(F)cc2)c2ccc([N+](=O)[O-])cc2c1=O

Ratio IC50 (Homo sapiens [11]): 2
Ki [14]: 1330 nM
IC50 [2]: 5.66 µM
IC50 [3]: Not Active
Activity [15]: inactive
Activity [16]: Active
inhibition [4]: < 50%
IC50 [5]: Not Active
Ratio IC50 (Homo sapiens [12]): > 10
IC50 ([7]; read-out: IC50 (converted)): 11.5 µM
IC50 ([8]; read-out: IC50 (converted)): 12.4 µM
Ratio IC50 (Homo sapiens [13]): > 10
inhibition [9]: < 50%
SMILES: CCOC(=O)/C(O)=C/C(=O)c1cccc(Cn2cc(C(=O)O)c(=O)c3cc(I)ccc32)c1

inhibition [10]: 3.1%
SMILES: O=C(O)c1cn(Cc2ccccc2)c2ccc(I)cc2c1=O

inhibition [10]: 0.7%
SMILES: O=C(O)c1cn(Cc2ccccc2)c2cc(F)ccc2c1=O

inhibition [10]: 12.4%
SMILES: Nc1ccc2c(c1)c(=O)c(C(=O)O)cn2Cc1ccc(F)cc1
